Hits are enriched below; roughly 1.3% of the tested compounds scored in any of these assays.
SKN-1 inh – inhibitors of C. elegans SKN-1. inhibition, % at 21.8 µM. AID 624304. hit rate 0.49% among 360,000. C. elegans VP596 Pgst-4::GFP/RFP ratio, acrylamide-induced, 24 h;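 active means interference check ratio from 0.5 to 1.5 plus GFP to RFP signal ratio inhibition reaching or exceeding a fixed threshold, cut at about 30% in these data, passing the limit was not always enough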
MT1-MMP act inh – blocks activation of human MT1-MMP | AID 651647 | P50281 | hit rate 0.061% among 360,000 | GFP/RFP ratio change, % at 20 µM | HT1080 RFP-PRO-GFP cells, GFP/RFP ratio fluorescence, overnight; percent of plate control window, DMSO zero;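 active means GFP/RFP ratio change of at least 30% with cell ATP level not reduced by more than half and red fluorescence within 50% of control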
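Assay system – RFP-PRO-GFP reporter HT1080 cells · Compound dosing – single dose of 20 µM compound, 1% DMSO final · Incubation – overnight compound exposure at 37 °C · Measure – GFP/RFP fluorescence ratio · Benchmarks – DMSO wells and RFP-L50D-GFP cells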
DAGLB inhibitor – blocks human DAGLB lipase activity | Q8NCG7 | HEK293T DAGLB membrane lysate, EnzChek fluorogenic substrate | inhibition, % at 5.17 µM | hit rate 0.059% among 340,000 | AID 504411; in the data active means inhibition above about 34%;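 further: 0% = enzyme with vehicle and 100% = wells lacking enzyme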
iPSC survival up – hiPSC single-cell survival enhancement; ATPlite luminescence; 100% = ROCK inhibitor wells, 0% = DMSO; hit rate 0.044% among 360,000; survival enhancement, % at 20 µM; AID 602274; in the data active means survival enhancement above about 18%;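 further: cells exposed to compounds for 16 hours before the ATP read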
FAS-TE inh – FAS thioesterase (human) inhibition. P49327. recombinant FAS-TE, OMFH fluorogenic substrate, fluorescence endpoint. inhibition, % at 15 µM. hit rate 0.67% among 360,000;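 active means compounds whose normalised, plate-corrected inhibition of enzyme fluorescence in the single-dose primary screen is 50% or more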;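 further: 0% = DMSO with enzyme and 100% = substrate without enzyme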
Target sequence (P49327 whole entry, looked up): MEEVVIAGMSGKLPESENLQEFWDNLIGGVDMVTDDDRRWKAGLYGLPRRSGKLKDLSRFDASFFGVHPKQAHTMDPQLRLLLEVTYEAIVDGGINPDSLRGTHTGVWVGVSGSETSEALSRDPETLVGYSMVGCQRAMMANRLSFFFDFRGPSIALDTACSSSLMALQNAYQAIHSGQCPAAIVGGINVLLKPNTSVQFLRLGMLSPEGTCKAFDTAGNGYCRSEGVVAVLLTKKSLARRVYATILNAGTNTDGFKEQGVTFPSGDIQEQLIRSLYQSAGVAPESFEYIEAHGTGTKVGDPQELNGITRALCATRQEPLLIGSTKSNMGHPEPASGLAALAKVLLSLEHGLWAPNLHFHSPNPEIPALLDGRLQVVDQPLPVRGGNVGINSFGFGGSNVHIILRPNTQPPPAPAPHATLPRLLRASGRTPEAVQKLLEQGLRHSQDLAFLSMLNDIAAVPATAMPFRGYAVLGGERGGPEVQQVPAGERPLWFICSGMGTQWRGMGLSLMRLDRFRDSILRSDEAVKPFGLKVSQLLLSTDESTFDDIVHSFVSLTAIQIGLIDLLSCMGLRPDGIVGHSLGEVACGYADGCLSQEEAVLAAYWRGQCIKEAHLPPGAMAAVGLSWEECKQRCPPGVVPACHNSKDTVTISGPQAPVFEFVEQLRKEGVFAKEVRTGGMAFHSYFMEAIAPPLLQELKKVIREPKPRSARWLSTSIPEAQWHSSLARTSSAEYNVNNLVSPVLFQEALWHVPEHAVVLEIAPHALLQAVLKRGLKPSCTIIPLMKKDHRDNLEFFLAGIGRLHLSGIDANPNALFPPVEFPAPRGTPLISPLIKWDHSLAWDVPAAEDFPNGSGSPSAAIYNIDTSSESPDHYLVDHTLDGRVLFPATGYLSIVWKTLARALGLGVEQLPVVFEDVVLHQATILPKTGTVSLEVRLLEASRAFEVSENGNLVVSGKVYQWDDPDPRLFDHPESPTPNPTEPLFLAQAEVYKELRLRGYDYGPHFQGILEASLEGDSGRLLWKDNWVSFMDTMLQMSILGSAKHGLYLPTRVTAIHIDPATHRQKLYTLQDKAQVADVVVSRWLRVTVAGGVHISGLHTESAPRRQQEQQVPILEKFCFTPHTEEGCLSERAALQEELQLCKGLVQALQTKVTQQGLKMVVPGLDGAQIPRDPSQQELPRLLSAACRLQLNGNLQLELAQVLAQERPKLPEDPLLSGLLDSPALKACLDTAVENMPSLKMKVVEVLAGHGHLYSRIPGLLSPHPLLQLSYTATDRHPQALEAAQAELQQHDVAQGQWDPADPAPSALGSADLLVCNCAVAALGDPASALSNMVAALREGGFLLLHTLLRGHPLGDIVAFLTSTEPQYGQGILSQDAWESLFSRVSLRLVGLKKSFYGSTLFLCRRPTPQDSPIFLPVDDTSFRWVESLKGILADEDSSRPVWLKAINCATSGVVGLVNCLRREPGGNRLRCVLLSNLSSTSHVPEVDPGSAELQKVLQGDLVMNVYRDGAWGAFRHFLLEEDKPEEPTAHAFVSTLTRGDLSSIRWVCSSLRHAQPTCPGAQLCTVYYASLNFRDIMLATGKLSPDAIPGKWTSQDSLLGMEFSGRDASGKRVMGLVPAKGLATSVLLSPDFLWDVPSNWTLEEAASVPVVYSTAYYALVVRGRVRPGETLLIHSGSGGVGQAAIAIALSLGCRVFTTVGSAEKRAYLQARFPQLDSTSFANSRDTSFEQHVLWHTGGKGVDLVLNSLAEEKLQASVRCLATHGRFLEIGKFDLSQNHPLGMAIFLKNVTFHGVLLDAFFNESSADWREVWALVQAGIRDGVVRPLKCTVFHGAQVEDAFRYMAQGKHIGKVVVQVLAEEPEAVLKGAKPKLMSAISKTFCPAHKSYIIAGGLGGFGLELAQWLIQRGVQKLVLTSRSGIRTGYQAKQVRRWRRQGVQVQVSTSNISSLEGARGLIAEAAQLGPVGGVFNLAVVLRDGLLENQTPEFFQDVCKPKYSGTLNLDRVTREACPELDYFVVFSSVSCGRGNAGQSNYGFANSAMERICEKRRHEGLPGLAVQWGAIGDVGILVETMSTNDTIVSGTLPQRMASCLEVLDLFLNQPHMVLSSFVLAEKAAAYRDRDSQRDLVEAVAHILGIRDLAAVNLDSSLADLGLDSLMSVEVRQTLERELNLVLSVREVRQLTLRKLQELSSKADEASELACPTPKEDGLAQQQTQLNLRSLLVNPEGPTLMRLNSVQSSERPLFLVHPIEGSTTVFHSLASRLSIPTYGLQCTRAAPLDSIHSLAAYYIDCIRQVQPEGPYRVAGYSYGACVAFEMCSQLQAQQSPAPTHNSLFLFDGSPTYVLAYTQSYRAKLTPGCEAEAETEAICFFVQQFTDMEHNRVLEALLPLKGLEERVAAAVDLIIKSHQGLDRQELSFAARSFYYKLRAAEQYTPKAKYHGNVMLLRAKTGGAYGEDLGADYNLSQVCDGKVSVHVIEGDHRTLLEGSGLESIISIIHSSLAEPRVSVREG
FAS-TE inh conf – confirmation of human fatty acid synthase thioesterase inhibitors. hit rate 45% among 2,300. shares compounds with FAS-TE inh. inhibition, % at 15 µM. recombinant FAS-TE, OMFH fluorogenic substrate, fluorescence;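 active means compounds inhibiting the enzyme by at least 50% at 15 µM in any one of the replicates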;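 further: 0% = enzyme with DMSO only and 100% = wells lacking enzyme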
An asterisk follows results filed as active; . = not tested or not shown.

SMILES	SKN-1 inh	MT1-MMP act inh	DAGLB inhibitor	iPSC survival up	FAS-TE inh	FAS-TE inh conf
O=C(Nc1cccc(C(F)(F)F)c1)c1ccco1	3.0	1.7	-0.2	3.3	-4.4	.
Cc1ccc(C(C(=O)NC2CCCCC2)N(C(=O)CCCC(=O)Nc2ccccn2)c2ccc3c(c2)OCCO3)cc1 (centres undefined)	6.4	-4.7	1.4	1.9	52.2*	44.6
CC1(C)CC(=O)C=C(c2ccc(-c3ccccc3)cc2)C1=O	-10.0	0.5	-7.6	0.2	21.9	.
COC(=O)c1ccc(OCC(O)CNC2CCCC2)cc1 (centres undefined)	5.7	-3.4	-0.7	0.4	-4.4	.
CC(C)(C)S(=O)N1Cc2cc(C(=O)Nc3ccc(-c4ccccc4)cc3)nc(-c3cccc(-c4cc5ccccc5o4)c3)c2[C@@H]1CCO (some centres undefined)	3.0	2.7	.	-3.6	0.5	.
Cn1c(=O)c2c(n(C)c1=O)n(C)c(=O)n2C	-9.2	0.3	.	-0.7	0.1	.
Cc1ccc(N2CCN(/N=C/c3ccncc3)CC2)cc1	8.7	-3.4	2.4	0.1	0.2	.
CN1CCN(C(=O)OC2CC3CC2[C@H]2CCCCN2C3=O)CC1 (some centres undefined)	14.2	4.3	.	0.0	-10.5	.
CC(C)NC(=O)N[C@H]1CC[C@H](CC(=O)NCc2ccc(Oc3ccccc3)cc2)O[C@@H]1CO	-11.9	10.3	.	.	.	.
O=C(CN1CCCCCC1)Nc1ccccc1F	-4.0	-0.8	0.4	1.6	-5.6	.
CCOC1=CC2=C(C(=O)C(Cl)=CC2=O)[C@@H]2CN(S(=O)(=O)c3ccc(C)cc3)[C@@H](c3ccccc3)[C@H]12	9.1	-0.2	.	-4.9	14.9	.
COCCN1C[C@@H](CO)O[C@@H](n2cnc3c(NCC(C)C)ncnc32)C1	-0.1	-4.9	.	-0.3	-1.6	.
CCN(c1ccccc1)S(=O)(=O)c1cccc(C(=O)OCc2nc3sc(C)c(C)c3c(=O)[nH]2)c1	-3.9	-0.1	2.4	-2.1	51.6*	-0.7
O=C(CN1CCN(S(=O)(=O)c2ccccc2)CC1)Nc1ccc(Cl)c([N+](=O)[O-])c1	8.0	0.3	1.2	-0.1	77.8*	18.3
O=C(NC(C(=O)N/N=C/c1ccncc1)c1n[nH]c(=O)c2ccccc12)c1ccccc1 (centres undefined)	-19.5	0.8	15.2	-0.4	-2.9	.
O=C(Cn1cc([N+](=O)[O-])ccc1=O)N1CCc2ccccc21	13.7	-1.5	2.4	0.0	6.0	.
Cc1ccc(S(=O)(=O)c2nnn3c2nc(NCCCN2CCCC2=O)c2ccccc23)cc1C	-1.4	-3.5	2.3	-0.2	70.9*	69.1*
CCOC1=C2[C@H](c3ccccc3)N(S(=O)(=O)c3ccc(C)cc3)[C@H](C(C)C)[C@H]2n2c(=O)n(-c3ccccc3)c(=O)n2C1	10.8	-20.2	.	-1.0	60.5*	18.4
CCCCC(=O)N/N=C/c1cc([N+](=O)[O-])ccc1N1CCOCC1	7.1	1.9	-1.4	-2.2	66.3*	73.5*
Cc1ccc(C(=O)NCCSC(C)(C)C)cc1[N+](=O)[O-]	1.8	5.6	-2.3	-0.7	56.0*	56.0*
CC1(C)CC(=O)C=C(c2ccc(COC(=O)c3ccc(-c4ccccc4)cc3)cc2)C1=O	-14.1	-1.0	-10.9	-1.8	31.4	.
CC1CCCC(C)N1C(=O)COC(=O)c1cc([N+](=O)[O-])ccc1N1CCOCC1 (centres undefined)	5.1	-5.1	-1.3	-0.5	62.9*	73.6*
Cc1ccc(NC(=O)/C(C#N)=C/c2cc(C)n(-c3ccc(N4CCOCC4)c([N+](=O)[O-])c3)c2C)c(C)c1	0.3	2.5	-0.4	8.9	9.8	.
Cc1ccc(S(=O)(=O)Nc2cccc(-c3ccc(N4CCCCCC4)nn3)c2)c(C)c1	-0.9	5.2	0.2	-0.2	58.9*	60.1*
CCCCC[C@@H]1[C@H]2[C@H]3C(=O)N(c4ccccc4)C(=O)[C@H]3CC(=O)[C@H]2[C@H](c2ccccc2)N1S(=O)(=O)c1ccc(C)cc1	-5.9	2.5	.	-0.1	58.8*	19.8
SMILES	SKN-1 inh	MT1-MMP act inh	DAGLB inhibitor	iPSC survival up	FAS-TE inh	FAS-TE inh conf
O=[N+]([O-])c1ccc(Cl)c(S(=O)(=O)Nc2cccc(-c3ccc(N4CCCC4)nn3)c2)c1	8.6	-1.7	2.6	-0.4	58.0*	65.7*
CCN(CC)C(=O)C1CCCN(c2ccc([N+](=O)[O-])cc2/C=N/NC(=O)c2cccc([N+](=O)[O-])c2)C1 (centres undefined)	-9.4	-2.4	-2.5	-0.3	77.3*	25.9
CN(CC(=O)Nc1ccc(S(=O)(=O)N(C)C)cc1)Cc1ccc(C(F)(F)F)cc1	-1.1	-3.4	-1.9	-0.3	52.6*	40.0
O=C(c1cc(-c2ccc(Cl)cc2)on1)N1CCc2ccccc2C1	7.5	0.4	-1.0	0.1	-1.6	.
CCc1nc2oc3ccccc3c(=O)c2c(=O)n1-c1ccc(C)cc1	28.1	-0.4	.	-0.4	-2.7	.
O=[N+]([O-])c1ccc(Cn2cc(-c3cccc(C(F)(F)F)c3)nn2)cc1	-1.0	10.9	-4.4	-1.2	54.7*	4.0
CCCCn1nnnc1C(c1cc2ccccc2o1)N(CCN(C)C)Cc1ccccc1 (centres undefined)	2.2	-1.3	.	-1.7	-5.9	.
CC(C)CC1Nc2ncnc(N3CCN(c4ccccc4)CC3)c2N(Cc2ccc(Br)cc2)C1=O (centres undefined)	7.6	-12.2	-0.1	-1.9	42.4	.
CCC(C)C(N)C(=O)NC(CCC(=O)OCc1ccccc1)C(N)=O (centres undefined)	8.3	6.4	3.2	2.7	-5.2	.
CCC(=O)Nc1cccc(C2=NOC3(C2)C[C@@H](C(N)=O)N(C(=O)c2ccccc2C(=O)c2ccccc2)C3)c1 (some centres undefined)	-6.1	0.6	-6.7	0.3	-7.1	.
CCC(c1nnnn1CCOC)N1CCN(C(=O)c2ccco2)CC1 (centres undefined)	-19.3	-2.7	1.5	-4.7	-6.7	.
Cc1c(Br)c([N+](=O)[O-])nn1CC(=O)N1CCc2ccccc2C1	10.1	3.0	2.0	-1.9	64.2*	59.5*
Cc1cccc(C(=O)NCCC(=O)Nc2ccc(F)c([N+](=O)[O-])c2)c1	-6.5	6.1	-1.8	-0.4	54.3*	67.8*
C=CCn1c(C)c(C(C)=O)c(N2CCN(C(c3ccccc3)c3ccccc3)CC2)nc1=S	2.4	-12.6	-1.9	12.2	58.4*	-0.3
Cc1ccc(C(=O)NCCSCc2ccc(Cl)cc2Cl)cc1[N+](=O)[O-]	1.9	-0.7	-4.0	-0.9	51.3*	27.4
CC(C)(C)OC(=O)N1CCC(c2cc(=O)n3[nH]cc(C(=O)Nc4ccc(F)c(Cl)c4)c3n2)CC1	-1.0	-0.1	-2.0	-0.4	76.8*	64.4*
COc1ccccc1N1CCN(C(=O)C(C)NC(=O)c2cccc([N+](=O)[O-])c2)CC1 (centres undefined)	11.9	0.8	-0.1	-0.7	80.4*	85.8*

Assay outcomes as filed in PubChem BioAssay.
